According to ChEMBL document CHEMBL1122917, “Vinblastin-23-oyl amino acid derivatives: chemistry, physicochemical data, toxicity, and antitumor activities against P388 and L1210 leukemias” (J Med Chem, 1985):
Several values for one entry are separate records, joined by “and”; a condition that tells them apart may be missing. Equal entries are not always repeated.

Experiments:
[1] = Acute iv toxicity against mice after a dose of injection; format: organism-based; conditions: mouse, in vivo
Mus musculus [2] = assay: Number of survivors on 60th day at dose 2 mg/kg/day in 10 mice implanted with P388 leukemia cell line; 0/10; format: functional
Mus musculus [3] = assay: Percent increase in life span of DBA2 mice after inoculation with L1210 leukemia intravenously at a dose of 4 mg/kg per day; format: functional; conditions: route intravenous
Summary of the method: (§1)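 Female DBA2 mice inoculated iv on day 0 with 10^4 L1210 cells; drugs given iv as sulfate salts in physiological saline, mostly once on day 1. %ILS from all deaths and survivors as (T/C × 100) − 100; survivors scored on days 30 and 60.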

Mus musculus [4] = assay: Percent increase in life span of DBA2 mice after inoculation with L1210 leukemia intravenously at a dose of 5 mg/kg per day; format: functional; conditions: for ILS at 5 mg/kg/day: Mus musculus, L1210, iv; summary of the method: as §1
Mus musculus [5] = assay: Number of survivors of DBA2 mice on 30th day after inoculation with L1210 leukemia cell line intravenously at a dose of 4 mg/kg/day; 0/10; format: functional; conditions: route intravenous
Mus musculus [6] = assay: Number of survivors of DBA2 mice on 30th day after inoculation with L1210 leukemia cell line intravenously at a dose of 5 mg/kg/day; 0/10; format: functional; conditions: route intravenous
Mus musculus [7] = assay: Number of survivors of DBA2 mice on 30th day after inoculation with L1210 leukemia cell line intraperitoneally at a dose of 2 mg/kg/day; 0/10; format: functional; conditions: route intraperitoneal
Mus musculus [8] = assay: Number of survivors on 30th day at dose 2 mg/kg/day in 10 mice implanted with P388 leukemia cell line; 0/10; format: functional
Mus musculus [9] = assay: Number of survivors of DBA2 mice on 30th day after inoculation with L1210 leukemia cell line intravenously at a dose of 3 mg/kg/day; 0/10; format: functional; conditions: route intravenous
Mus musculus [10] = assay: Number of survivors of DBA2 mice on 60th day after inoculation with L1210 leukemia cell line intravenously at a dose of 4 mg/kg/day; 0/10; format: functional; conditions: route intravenous
Mus musculus [11] = assay: Number of survivors of DBA2 mice on 60th day after inoculation with L1210 leukemia cell line intravenously at a dose of 5 mg/kg/day; 0/10; format: functional; conditions: route intravenous
[12] = Acute iv toxicity against rat after a dose of injection; format: organism-based; conditions: in vivo
Mus musculus [13] = assay: Number of survivors of DBA2 mice on 60th day after inoculation with L1210 leukemia cell line intravenously at a dose of 3 mg/kg/day; 0/10; format: functional; conditions: route intravenous
Mus musculus [14] = assay: Percent increase in life span of BDF1 mice after inoculation with P388 leukemia intraperitoneally at a dose of 2 mg/kg per day; conditions: P388, ip
Mus musculus [15] = assay: Percent increase in life span at dose 6 mg/kg/day in 10 mice implanted with P388 leukemia cell line; format: functional
Summary of the method: (§2)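 Female DBA2 mice inoculated iv on day 0 with 10^4 P388 cells; single iv treatment on day 1 with drug as sulfate salt in physiological saline. Survival followed; %ILS from all deaths and survivors as (T/C × 100) − 100, maximal MST 30 days; survivors counted on days 30 and 60. Most experiments confirmed three times.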

Mus musculus [16] = assay: Number of survivors of DBA2 mice on 60th day after inoculation with L1210 leukemia cell line intraperitoneally at a dose of 6 mg/kg/day; 0/10; format: functional; conditions: route intraperitoneal
Mus musculus [17] = assay: Percent increase in life span of DBA2 mice after inoculation with L1210 leukemia intravenously at a dose of 7 mg/kg per day; format: functional; conditions: route intravenous; summary of the method: as §1
Mus musculus [18] = assay: Number of survivors on 60th day at dose 6 mg/kg/day in 10 mice implanted with P388 leukemia cell line; 0/10; format: functional
Mus musculus [19] = assay: Percent increase in life span at dose 7 mg/kg/day in 10 mice implanted with P388 leukemia cell line; format: functional; summary of the method: as §2
Mus musculus [20] = assay: Percent increase in life span at dose 8 mg/kg/day in 10 mice implanted with P388 leukemia cell line; format: functional; summary of the method: as §2
Mus musculus [21] = assay: Number of survivors of DBA2 mice on 30th day after inoculation with L1210 leukemia cell line intravenously at a dose of 7 mg/kg/day; 0/10; format: functional; conditions: route intravenous
Mus musculus [22] = assay: Percent increase in life span at dose 4 mg/kg/day in 10 mice implanted with P388 leukemia cell line; format: functional; conditions: for ILS at 4 mg/kg/day: Mus musculus, P388; summary of the method: as §2
Mus musculus [23] = assay: Percent increase in life span at dose 4 mg/kg/day in 10 mice implanted with P388 leukemia cell line for 1st scheduled day; format: functional
Summary of the method: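 Female DBA2 mice inoculated iv on day 0 with 10^5 P388 cells; iv dosing of sulfate salts in physiological saline on day 1 only or on days 1, 8 and 15. %ILS from all deaths and survivors as (T/C × 100) − 100, maximal MST 60 days; survivors scored on day 60.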

Mus musculus [24] = assay: Percent increase in life span at dose 5 mg/kg/day in 10 mice implanted with P388 leukemia cell line; format: functional; summary of the method: as §2
Mus musculus [25] = assay: Number of survivors on 60th day at dose 4 mg/kg/day in 10 mice implanted with P388 leukemia cell line; 0/10; format: functional
Mus musculus [26] = assay: Number of survivors of DBA2 mice on 30th day after inoculation with L1210 leukemia cell line intraperitoneally at a dose of 3 mg/kg/day; 0/10; format: functional; conditions: route intraperitoneal
Mus musculus [27] = assay: Number of survivors on 30th day at dose 4 mg/kg/day in 10 mice implanted with P388 leukemia cell line; 0/10; format: functional
Mus musculus [28] = assay: Number of survivors on 60th day at dose 7 mg/kg/day in 10 mice implanted with P388 leukemia cell line; 0/10; format: functional; summary of the method: as §2
Mus musculus [29] = assay: Number of survivors of DBA2 mice on 60th day after inoculation with L1210 leukemia cell line intravenously at a dose of 7 mg/kg/day; 0/10; format: functional; conditions: route intravenous
[30] = Acute iv toxicity against Swiss strain of 40 mice after 4 doses of injection; format: organism-based; conditions: mouse, in vivo
Summary of the method: (§3)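 Acute toxicity in Swiss, CD1 or NMRI mice. Drugs given iv as sulfate salts. LD50 taken at day 14 from several dose levels, with 40–[…] mice per drug and strain.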

Mus musculus [31] = assay: Percent increase in life span of DBA2 mice after inoculation with L1210 leukemia intravenously at a dose of 9 mg/kg per day; format: functional; conditions: route intravenous; summary of the method: as §1
Mus musculus [32] = assay: Number of survivors of DBA2 mice on 30th day after inoculation with L1210 leukemia cell line intravenously at a dose of 6 mg/kg/day; 0/10; format: functional; conditions: route intravenous
Mus musculus [33] = assay: Number of survivors of DBA2 mice on 30th day after inoculation with L1210 leukemia cell line intravenously at a dose of 9 mg/kg/day; 0/10; format: functional; conditions: route intravenous
Mus musculus [34] = assay: Number of survivors on 60th day at dose 9 mg/kg/day in 10 mice implanted with P388 leukemia cell line; 0/10; format: functional; summary of the method: as §2
Mus musculus [35] = assay: Number of survivors of DBA2 mice on 60th day after inoculation with L1210 leukemia cell line intravenously at a dose of 9 mg/kg/day; 0/10; format: functional; conditions: route intravenous
Summary of the method: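 Female DBA₂ mice received 10⁴ L1210 cells iv on day 0. Compounds were given iv as sulfate salts in physiological saline, as a single dose on day 1 (mg/kg per day). Groups were 10 mice. Survivors were counted on day 60. Cells were maintained by ip passage in DBA₂ mice.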

[36] = Acute iv toxicity against NMRI strain of 100 mice after 7 doses of injection; format: organism-based; conditions: mouse, in vivo; summary of the method: as §3

SMILES	LD50 [1] [mg/kg]	ILS at 4 mg/kg/day (Mus musculus [3]) [%]	ILS at 5 mg/kg/day (Mus musculus [4]) [%]	Survivors (Mus musculus [5])	Survivors (Mus musculus [6])	Survivors (Mus musculus [7])	Survivors (Mus musculus [10])	Survivors (Mus musculus [11])	LD50 [12] [mg/kg]	Survivors (Mus musculus [13])	ILS at 2 mg/kg/day (Mus musculus [14]) [%]	ILS at 6 mg/kg/day (Mus musculus [15]) [%]	ILS at 7 mg/kg/day (Mus musculus [17]) [%]	Survivors (Mus musculus [18])	ILS at 7 mg/kg/day (Mus musculus [19]) [%]	ILS at 8 mg/kg/day (Mus musculus [20]) [%]	Survivors (Mus musculus [21])	ILS at 5 mg/kg/day (Mus musculus [24]) [%]	Survivors (Mus musculus [27])	Survivors (Mus musculus [29])	further results
CC[C@]1(O)C[C@H]2CN(CCc3c([nH]c4ccccc34)[C@@](C(=O)OC)(c3cc4c(cc3OC)N(C=O)[C@H]3[C@@](O)(C(=O)OC)[C@H](OC(C)=O)[C@]5(CC)C=CCN6CC[C@]43[C@@H]65)C2)C1 [VINCRISTINE]	1	24	36	0	0	0	0	0	1	0	53	–	–	–	–	–	–	–	–	–	Survivors (Mus musculus [2]): 0; Survivors (Mus musculus [8]): 0; Survivors (Mus musculus [9]): 0
CC[C@]1(O)C[C@@H]2CN(CCc3c([nH]c4ccccc34)[C@@](C(=O)OC)(c3cc4c(cc3OC)N(C)[C@H]3[C@@](O)(C(N)=O)[C@H](O)[C@]5(CC)C=CCN6CC[C@]43[C@@H]65)C2)C1 [VINDESINE]	6.3	–	–	–	0	0	–	0	2.6	0	89.5	32	-9.1	0	24	-46	0	30.2	0	0	Survivors (Mus musculus [16]): 0; Survivors (Mus musculus [2]): 0; ILS (Mus musculus [4]; route intravenous): 11.5% and 25.7%; ILS at 4 mg/kg/day (Mus musculus [22]): 25.5%; ILS at 4 mg/kg/day (Mus musculus [23]): 43%; Survivors (Mus musculus [25]): 0; Survivors (Mus musculus [26]): 0; Survivors (Mus musculus [8]): 0; Survivors (Mus musculus [28]): 0
CC[C@]1(O)C[C@@H]2CN(CCc3c([nH]c4ccccc34)[C@@](C(=O)OC)(c3cc4c(cc3OC)N(C)[C@H]3[C@@](O)(C(=O)OC)[C@H](OC(C)=O)[C@]5(CC)C=CCN6CC[C@]43[C@@H]65)C2)C1 [VINBLASTINE]	10	31.9	37	0	0	0	0	0	2.9	0	54	48	35	0	59.3	72.9	0	47.1	0	0	LD50 [30]: 26 mg/kg; ILS at 9 mg/kg/day (Mus musculus [31]): -21.6%; Survivors (Mus musculus [16]): 0; Survivors (Mus musculus [32]): 0; Survivors (Mus musculus [33]): 0; ILS (Mus musculus [22]): 42.3% and 112%; ILS at 4 mg/kg/day (Mus musculus [23]): 52%; Survivors (Mus musculus [34]): 0; Survivors (Mus musculus [25]): 0; Survivors (Mus musculus [26]): 0; Survivors (Mus musculus [9]): 0; Survivors (Mus musculus [35]): 0; LD50 [36]: 27.4 mg/kg
CCOC(=O)[C@@H](NC(=O)[C@@]1(O)[C@H](O)[C@]2(CC)C=CCN3CC[C@@]4(c5cc([C@@]6(C(=O)OC)C[C@H]7C[N@](CCc8c6[nH]c6ccccc86)C[C@](O)(CC)C7)c(OC)cc5N(C)[C@@]14C)[C@@H]32)[C@@H](C)CC	–	20	36	0	0	–	0	0	–	–	–	73.5	27	0	56	> 183	0	60.4	0	0	ILS at 9 mg/kg/day (Mus musculus [31]): 64%; Survivors (Mus musculus [32]): 0; Survivors (Mus musculus [33]): 0; ILS at 4 mg/kg/day (Mus musculus [22]): 60%; Survivors (Mus musculus [34]): 0; Survivors (Mus musculus [28]): 0; Survivors (Mus musculus [35]): 0
CCOC(=O)[C@H](Cc1c[nH]c2ccccc12)NC(=O)[C@@]1(O)[C@H](O)[C@]2(CC)C=CCN3CC[C@@]4(c5cc([C@@]6(C(=O)OC)C[C@H]7C[N@](CCc8c6[nH]c6ccccc86)C[C@](O)(CC)C7)c(OC)cc5N(C)[C@@]14C)[C@@H]32	–	–	–	–	–	–	–	–	–	–	–	–	–	–	–	–	–	–	–	–	LD50 [30]: 94 mg/kg; LD50 [36]: 269 mg/kg
